Measured values published in publication PMC11100303 (RSC Advances, 2024).

How the values were obtained:
[1] = pH of compound dissolved in water; type: physicochemical; conditions: mean ± S.D., n = 3
[2] = Thermogravimetric analysis; type: physicochemical; conditions: TGA, 30 to 350 °C at 10 °C min^−1, nitrogen
How it was run: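 Samples of 2–5 mg weighed into platinum pans and heated from 30 to 350 °C at 10 °C min−1 under nitrogen purge at 25 mL min−1. T5% taken as the temperature at 5% loss of total sample mass.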

[3] = system: Human endocervical epithelial cell line (A2EN); assay: Crystal violet staining for cervical cell morphology; type: cell-based; conditions: 24 h treatment, even at 100 mM
[4] = system: Human endocervical epithelial cell line (A2EN); assay: MTT assay for cervical cell proliferation / viability; type: cell-based; conditions: 24 h treatment, even at high concentrations of 50 mM

| pH [1] | T5% (onset temperature at 5% mass loss) [2] | Morphological changes of cervical epithelial cells [3] | SMILES | Effect on cervical epithelial cell viability [4] |
| --- | --- | --- | --- | --- |
| 2.9 ± 1.2 | – | – | O=C(O)C(O)Cc1ccccc1 [D-PLA, 2-hydroxy-3-phenylpropanoic acid] | – |
| 9.02 ± 1.7 | 94.3 °C | no morphological changes were observed | C[N+](C)(C)CCO.O=C([O-])[C@H](O)Cc1ccccc1 [Chol : D-PLA (1 : 1)] | did not significantly reduce cervical epithelial cell viability |
| 3.2 ± 1.6 | 156.07 °C | – | O=C(O)C(O)Cc1ccccc1 [L-PLA, 2-hydroxy-3-phenylpropanoic acid] | – |
| – | 189.9 °C | – | C[N+](C)(C)C[C@H](O)CC(=O)[O-] [carnitine, L-Carnitine] | – |
